Assay [1] deals with Mast/stem cell growth factor receptor Kit (Homo sapiens), P10721 [L576P]. Briefly: Inhibition of KIT L576P mutant at 1 uM.
For assay [2], the target named is cAMP-dependent protein kinase catalytic subunit beta (Homo sapiens) (UniProt P22694). Kind of assay: Inhibition of PKAC-beta at 1 uM.
Assay [3] concerns the target BDNF/NT-3 growth factors receptor (Homo sapiens) (UniProt Q16620). Kind of assay: Inhibition of TRKB at 1 uM. In a few lines: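 Single-concentration screen on the Ambit KINOMEscan platform, run against a panel of 250–400 kinases. Per-kinase inhibition was also summarized as S(90), the fraction of kinases inhibited by more than 90%.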
The target in assay [4] is Cyclin-dependent kinase 5 (Homo sapiens) (UniProt Q00535). Kind of assay: Inhibition of CDK5 at 1 uM. In a few lines:
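Ambit KINOMEscan screen at a single concentration across a 250–400 kinase panel, recorded as percent inhibition. Selectivity was expressed as S(90), the fraction of kinases inhibited >90%.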

Assay [5] addresses T1, Ephrin type-B receptor 1 (Homo sapiens) (UniProt P54762).
T1 sequence (whole entry): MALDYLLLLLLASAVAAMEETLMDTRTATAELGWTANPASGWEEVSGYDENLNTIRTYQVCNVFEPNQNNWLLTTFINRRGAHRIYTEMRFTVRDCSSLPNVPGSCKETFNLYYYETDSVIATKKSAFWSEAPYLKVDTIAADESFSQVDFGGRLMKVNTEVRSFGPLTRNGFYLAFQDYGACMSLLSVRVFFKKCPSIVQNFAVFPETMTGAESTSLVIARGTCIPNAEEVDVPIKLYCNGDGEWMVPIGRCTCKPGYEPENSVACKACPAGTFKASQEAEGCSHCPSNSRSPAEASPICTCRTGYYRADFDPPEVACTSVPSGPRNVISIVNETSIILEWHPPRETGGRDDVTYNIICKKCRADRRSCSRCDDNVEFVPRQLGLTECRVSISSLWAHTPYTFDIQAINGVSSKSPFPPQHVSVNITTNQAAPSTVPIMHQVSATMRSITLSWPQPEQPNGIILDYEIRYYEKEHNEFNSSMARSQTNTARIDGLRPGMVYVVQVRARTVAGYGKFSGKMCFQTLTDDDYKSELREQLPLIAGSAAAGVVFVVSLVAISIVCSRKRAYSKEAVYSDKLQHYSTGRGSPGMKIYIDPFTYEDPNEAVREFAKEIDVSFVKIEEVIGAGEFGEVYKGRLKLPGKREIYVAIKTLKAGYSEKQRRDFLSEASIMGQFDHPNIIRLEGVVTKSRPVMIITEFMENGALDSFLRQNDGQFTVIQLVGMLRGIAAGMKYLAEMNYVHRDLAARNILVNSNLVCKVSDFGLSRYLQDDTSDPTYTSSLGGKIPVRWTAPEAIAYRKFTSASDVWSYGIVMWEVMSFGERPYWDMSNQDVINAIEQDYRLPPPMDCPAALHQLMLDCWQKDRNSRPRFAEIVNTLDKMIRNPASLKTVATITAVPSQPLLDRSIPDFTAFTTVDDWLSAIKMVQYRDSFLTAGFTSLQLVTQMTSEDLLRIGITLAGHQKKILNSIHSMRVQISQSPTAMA
Briefly: Inhibition of EPHB1 at 1 uM. The method, boiled down: (§1)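 Single-concentration screen using Ambit Bioscience KINOMEscan technology across a panel of 250–400 kinases. Per-kinase inhibition from this screen was summarized as S(90), the fraction of kinases inhibited by more than 90%.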

Assay [6] concerns the target T2, Ephrin type-B receptor 2 (Homo sapiens) (UniProt P29323).
T2 sequence (whole entry): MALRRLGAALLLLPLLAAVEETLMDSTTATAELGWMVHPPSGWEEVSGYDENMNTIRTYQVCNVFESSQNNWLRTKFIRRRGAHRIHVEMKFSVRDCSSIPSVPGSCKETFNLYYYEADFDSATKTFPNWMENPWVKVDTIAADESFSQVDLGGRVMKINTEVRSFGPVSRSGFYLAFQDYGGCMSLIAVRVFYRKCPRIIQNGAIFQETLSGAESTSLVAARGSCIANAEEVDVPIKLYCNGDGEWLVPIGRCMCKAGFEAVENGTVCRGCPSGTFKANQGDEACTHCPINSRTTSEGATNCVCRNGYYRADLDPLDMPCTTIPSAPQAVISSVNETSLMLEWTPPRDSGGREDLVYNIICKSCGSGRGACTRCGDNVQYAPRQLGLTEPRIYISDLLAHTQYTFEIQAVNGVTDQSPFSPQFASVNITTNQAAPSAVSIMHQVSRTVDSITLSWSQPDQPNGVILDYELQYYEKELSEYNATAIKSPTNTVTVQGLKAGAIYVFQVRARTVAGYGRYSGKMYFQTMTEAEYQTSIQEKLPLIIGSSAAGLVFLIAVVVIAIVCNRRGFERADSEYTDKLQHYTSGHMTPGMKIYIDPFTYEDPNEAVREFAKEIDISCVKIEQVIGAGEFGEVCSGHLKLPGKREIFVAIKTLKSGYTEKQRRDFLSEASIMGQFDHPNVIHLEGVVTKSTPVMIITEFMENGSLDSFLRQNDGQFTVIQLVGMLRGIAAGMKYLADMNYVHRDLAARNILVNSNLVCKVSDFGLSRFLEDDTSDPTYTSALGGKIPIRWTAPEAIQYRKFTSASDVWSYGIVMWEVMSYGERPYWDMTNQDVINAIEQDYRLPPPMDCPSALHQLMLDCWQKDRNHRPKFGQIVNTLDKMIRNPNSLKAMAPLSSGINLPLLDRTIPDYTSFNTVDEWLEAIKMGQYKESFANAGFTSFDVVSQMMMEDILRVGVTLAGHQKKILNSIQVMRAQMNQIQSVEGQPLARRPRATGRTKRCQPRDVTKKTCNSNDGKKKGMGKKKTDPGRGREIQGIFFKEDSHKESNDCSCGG
Briefly: Inhibition of EPHB2 at 1 uM. The method, boiled down: as §1

Molecules are shown by their SMILES.

Mast/stem cell growth factor receptor Kit (Homo sapiens), P10721 [L576P], sequence (P10721 whole entry L576P): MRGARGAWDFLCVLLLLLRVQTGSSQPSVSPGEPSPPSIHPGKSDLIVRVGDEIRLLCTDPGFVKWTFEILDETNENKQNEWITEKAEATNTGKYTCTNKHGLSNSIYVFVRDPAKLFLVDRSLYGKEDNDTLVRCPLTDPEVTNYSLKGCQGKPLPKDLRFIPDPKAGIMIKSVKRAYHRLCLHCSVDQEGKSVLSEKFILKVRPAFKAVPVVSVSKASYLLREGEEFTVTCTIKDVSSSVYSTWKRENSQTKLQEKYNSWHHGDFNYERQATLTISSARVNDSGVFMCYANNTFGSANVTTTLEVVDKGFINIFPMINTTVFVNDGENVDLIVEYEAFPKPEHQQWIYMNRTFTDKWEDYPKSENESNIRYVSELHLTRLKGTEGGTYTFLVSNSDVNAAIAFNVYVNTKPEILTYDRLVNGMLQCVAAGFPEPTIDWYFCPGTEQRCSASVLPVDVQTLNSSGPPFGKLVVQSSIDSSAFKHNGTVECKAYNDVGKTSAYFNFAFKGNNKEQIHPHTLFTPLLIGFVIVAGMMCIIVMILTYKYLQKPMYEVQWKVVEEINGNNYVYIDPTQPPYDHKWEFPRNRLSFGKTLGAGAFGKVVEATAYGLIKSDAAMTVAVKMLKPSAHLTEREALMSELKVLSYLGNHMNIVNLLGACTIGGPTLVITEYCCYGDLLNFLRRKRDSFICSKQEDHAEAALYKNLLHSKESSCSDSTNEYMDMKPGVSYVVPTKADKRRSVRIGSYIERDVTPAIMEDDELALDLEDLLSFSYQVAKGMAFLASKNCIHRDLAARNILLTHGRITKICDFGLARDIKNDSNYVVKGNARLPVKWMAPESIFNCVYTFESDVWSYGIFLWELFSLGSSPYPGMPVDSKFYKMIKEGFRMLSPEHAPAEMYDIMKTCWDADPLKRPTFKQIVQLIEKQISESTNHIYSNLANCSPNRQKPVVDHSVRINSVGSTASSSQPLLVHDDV
Cyclin-dependent kinase 5 (Homo sapiens), sequence (Q00535 whole entry, looked up): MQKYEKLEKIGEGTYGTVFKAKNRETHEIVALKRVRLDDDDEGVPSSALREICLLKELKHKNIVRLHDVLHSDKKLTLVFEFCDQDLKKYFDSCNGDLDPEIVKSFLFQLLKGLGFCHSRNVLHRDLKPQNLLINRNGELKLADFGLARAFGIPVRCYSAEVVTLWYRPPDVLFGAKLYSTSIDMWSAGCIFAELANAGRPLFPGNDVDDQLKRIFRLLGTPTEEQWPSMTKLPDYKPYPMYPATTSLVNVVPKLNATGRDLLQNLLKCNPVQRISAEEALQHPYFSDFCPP
BDNF/NT-3 growth factors receptor (Homo sapiens), sequence (Q16620 32-822 limits assumed): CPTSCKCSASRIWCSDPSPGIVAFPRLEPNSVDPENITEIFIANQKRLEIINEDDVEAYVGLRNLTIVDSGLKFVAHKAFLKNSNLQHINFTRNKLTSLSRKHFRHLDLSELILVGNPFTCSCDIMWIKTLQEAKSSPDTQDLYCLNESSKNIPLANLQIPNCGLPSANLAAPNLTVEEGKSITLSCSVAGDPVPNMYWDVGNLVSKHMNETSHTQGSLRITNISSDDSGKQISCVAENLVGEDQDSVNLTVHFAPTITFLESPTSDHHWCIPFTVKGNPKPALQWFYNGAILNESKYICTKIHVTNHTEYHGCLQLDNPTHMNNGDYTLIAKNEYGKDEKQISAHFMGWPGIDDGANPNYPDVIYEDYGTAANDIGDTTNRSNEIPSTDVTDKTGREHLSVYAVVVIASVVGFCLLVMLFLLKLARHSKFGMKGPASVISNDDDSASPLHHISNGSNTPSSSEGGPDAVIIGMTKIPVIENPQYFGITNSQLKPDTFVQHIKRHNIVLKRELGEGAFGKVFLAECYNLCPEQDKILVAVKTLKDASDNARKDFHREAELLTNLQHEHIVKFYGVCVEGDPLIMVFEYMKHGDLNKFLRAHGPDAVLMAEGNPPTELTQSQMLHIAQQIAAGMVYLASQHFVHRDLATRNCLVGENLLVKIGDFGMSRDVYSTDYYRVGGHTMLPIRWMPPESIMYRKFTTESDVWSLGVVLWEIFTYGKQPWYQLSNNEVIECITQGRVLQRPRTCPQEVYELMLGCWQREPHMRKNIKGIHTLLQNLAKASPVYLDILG

In general, inhibition refers to the percentage by which the read-out fell short of the control. A higher inhibition goes with strong suppression. With `FC(F)(F)c1ccc(Cl)cc1CN1CCNc2ncc(-c3ccnc(N4CCNCC4)c3)cc21`, the inhibition in assay [1] was 99%; in assay [2], below 50%; in assay [3], 79%; in assay [4] it was below 50%; in assay [5], below 50%; in assay [6] it was below 50%.

As to `CN1CCN(c2ccc(-c3cnc4c(c3)N(Cc3cc(F)ccc3F)CCN4)cn2)CC1`, the inhibition is 75% in assay [1]; below 50% in assay [2]; 58% in assay [3]; below 50% in assay [4]; below 50% in assay [5]; below 50% in assay [6].

For `CN1CCN(c2ccc(-c3cnc4c(c3)N(Cc3cc(Cl)ccc3Cl)CCN4)cn2)CC1`, the inhibition in assay [1] was 98%; in assay [2], below 50%; in assay [3], 72%; in assay [4], below 50%; in assay [5], below 50%; in assay [6], below 50%.

Turning to `O=C(O)c1ccc(-c2cnc3c(c2)N(Cc2cc(Cl)ccc2C(F)(F)F)CCN3)cc1`, the inhibition in assay [2] is below 50%; in assay [3] it was 65%; in assay [4], below 50%; in assay [5], below 50%; in assay [6] it was below 50%.

On to `CN1CCN(c2ccc(-c3cnc4c(c3)N(Cc3cc(Cl)ccc3C(F)(F)F)CCN4)cn2)CC1`, for which the inhibition in assay [1] was 80%; in assay [2], below 50%; in assay [3], below 50%; in assay [4] it was below 50%; in assay [5] it was below 50%; in assay [6] it was below 50%.

On to `COC1CCN(C(=O)c2ccc(-c3cnc4c(c3)N(Cc3cc(Cl)ccc3C(F)(F)F)CCN4)cc2)CC1`, for which the inhibition in assay [2], in assay [3], in assay [4], in assay [5] and in assay [6] was below 50% in each case.

As for `O=C(c1ccc(-c2cnc3c(c2)N(Cc2cc(Cl)ccc2C(F)(F)F)CCN3)cc1)N1CCC(N2CCCC2)CC1`, the inhibition is below 50% in assay [2]; 73.6% in assay [3]; below 50% in assay [4]; below 50% in assay [5]; below 50% in assay [6].

For `CN1CCN(c2ccc(-c3cnc4c(c3)N(Cc3c(F)ccc(F)c3Cl)CCN4)cn2)CC1`, the inhibition in assay [1] is 73%; in assay [2] it was below 50%; in assay [3], 72%; in assay [4], below 50%; in assay [5], below 50%; in assay [6], below 50%.

For `O=C(c1ccc(-c2cnc3c(c2)N(Cc2cc(Cl)ccc2C(F)(F)F)CCN3)cc1)N1CCCCC1`, the inhibition in assay [2], in assay [3], in assay [4], in assay [5] and in assay [6] was below 50% in each case.

In the case of `CC(=O)N1CCN(c2cc(-c3cnc4c(c3)N(Cc3cc(Cl)ccc3C(F)(F)F)CCN4)ccn2)CC1`, the inhibition is 90% in assay [1]; below 50% in assay [2]; 76% in assay [3]; below 50% in assay [4]; below 50% in assay [5]; below 50% in assay [6].
